In the library only some 1.5% were active in any assay of this set; here they are far more common.
CCR6 antagonist – antagonists of human CCR6 receptor. AID 493098. CHO-K1 CCR6 PathHunter beta-arrestin, luminescence, CCL20-stimulated. 0.49% of 340,000 active. inhibition, % at 20 µM;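 active = compounds whose inhibition of the agonist-driven luminescence signal at 20 µM reaches about 50%, limit read from the data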;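 also: cells stimulated with CCL20 at 14 nM final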
Target sequence (P51684 whole entry, looked up): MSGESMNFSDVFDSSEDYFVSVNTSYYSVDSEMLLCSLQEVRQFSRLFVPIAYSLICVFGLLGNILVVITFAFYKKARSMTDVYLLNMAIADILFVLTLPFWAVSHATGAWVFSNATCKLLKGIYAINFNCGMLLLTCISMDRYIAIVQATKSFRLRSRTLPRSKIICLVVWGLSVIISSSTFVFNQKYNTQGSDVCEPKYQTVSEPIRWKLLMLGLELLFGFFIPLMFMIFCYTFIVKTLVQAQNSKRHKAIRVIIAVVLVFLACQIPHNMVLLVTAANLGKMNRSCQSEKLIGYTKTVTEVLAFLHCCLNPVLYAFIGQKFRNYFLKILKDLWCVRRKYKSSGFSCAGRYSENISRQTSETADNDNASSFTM
APJ antagonist – blocks the human apelin receptor APJ; inhibition, % at 20 µM; AID 2521; 0.32% of 330,000 active; P35414; CHO-K1 APJ beta-arrestin complementation, luminescence;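 active = inhibition above about 40% at 20 µM, limit read from the data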;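 also: cells challenged with 10 nM apelin-13 agonist together with compound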
EBI2 antag – blocks human EBI2 receptor beta-arrestin signaling. P32249. EBI2 beta-arrestin recruitment, luminescence, 7a,25-OHC stimulated. inhibition, % at 5 µM. 0.81% of 360,000 active. AID 651636; in the data active = inhibition above about 38%;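 also: enzyme fragment complementation signal reports receptor beta-arrestin coupling in cells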
APJ ag – activates the human apelin receptor APJ; P35414; CHO-K1 APJ PathHunter beta-arrestin, luminescence; 0% DMSO wells, 100% apelin; activation, % at 20 µM; 0.11% of 330,000 active; AID 2520;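 active = activation more than six SD over the plate average, tested at 20 µM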
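Assay system: engineered CHO-K1 APJ arrestin reporter cells; Amount: 1000 CHO-K1 reporter cells seeded per well; Dosing: one dose, 20 µM compound, 1% DMSO; Times: compound stimulation 90 min at 25 °C, detection 60 min; Measured by: luminescent beta-gal fragment complementation, chemiluminescent substrate; Read-out: APJ–arrestin association signal; Controls: DMSO vs Apelin-13 10 nM.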
CXCR6 block – inhibitors of human CXCR6 receptor. CHO-K1 PathHunter CXCR6 beta-arrestin, luminescence. inhibition, % at 20 µM. 0.36% of 360,000 active. AID 602244; in the data active = inhibition above about 34%, passing the limit was not always enough;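 also: antagonist mode with CXCL16 agonist at 10 nM final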
EBI2 conf – confirmation of human EBI2 receptor antagonists; shares compounds with EBI2 antag; EBI2 beta-arrestin luminescence, 7a,25-OHC antagonism; inhibition, % at 5 µM; 29% of 2,400 active; AID 651997;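 active = inhibition of at least 50%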
EBI2 ag – activates EBI2, counter-screen for EBI2 antagonists; shares compounds with EBI2 antag; EBI2-expressing cells, agonist mode, luminescence, 60 min; 0% vehicle, 100% 7α,25-dihydroxycholesterol control; activation, % at 5 µM; 2,400 tested, under 10 active; AID 652000;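 active = activation of at least 50%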
bGal counter – beta-galactosidase inhibition counter-screen. 1% of 2,400 active. purified beta-galactosidase, luminescent Galacton Star, 15 min. AID 652176. inhibition, % at 5 µM. shares compounds with EBI2 antag;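 active = replicate-average signal at least 3 plate SD below neutral wells, shown as high inhibition, flagging enzyme-inhibiting false positives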;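 also: higher means stronger loss of beta-gal luminescence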
Numbers stand for hits.

Results for CSc1ccc(C(=S)N2CCN(C(c3ccccc3)c3ccccc3)CC2)cc1 ?
CCR6 antagonist: inactive; APJ antagonist: inactive; EBI2 antag: 82.7; APJ ag: inactive; CXCR6 block: inactive; EBI2 conf: inactive; EBI2 ag: inactive; bGal counter: inactive

Results for Cc1ccc(CNC(=O)C2CCN(S(=O)(=O)c3cccs3)CC2)cc1 ?
CCR6 antagonist: inactive; APJ antagonist: inactive; EBI2 antag: 60; APJ ag: inactive; CXCR6 block: inactive; EBI2 conf: 51; EBI2 ag: inactive; bGal counter: inactive

Results for NS(=O)(=O)c1ccc(N=C2C(=O)Nc3ccccc32)cc1 ?
CCR6 antagonist: inactive; APJ antagonist: inactive; EBI2 antag: inactive; APJ ag: inactive; CXCR6 block: inactive

What do the screens show for `O=C(COC(=O)CN1C(=O)c2ccccc2C1=O)NC1CCCCC1`?
CCR6 antagonist: inactive; APJ antagonist: inactive; EBI2 antag: inactive; APJ ag: inactive; CXCR6 block: inactive

What do the screens show for `CC1CCN(C(=O)COC(=O)c2cc3ccccc3oc2=O)CC1`?
CCR6 antagonist: inactive; APJ antagonist: inactive; EBI2 antag: inactive; APJ ag: inactive; CXCR6 block: inactive

How did COc1ccc(NC(=S)NC(=O)/C=C/c2ccccc2)cc1 do in these assays?
CCR6 antagonist: inactive; APJ antagonist: inactive; EBI2 antag: inactive; APJ ag: inactive; CXCR6 block: inactive

How did COc1ccccc1CNC(=O)CSc1ccc(Br)cc1 do in these assays?
CCR6 antagonist: inactive; APJ antagonist: inactive; EBI2 antag: 45.2; APJ ag: inactive; CXCR6 block: inactive; EBI2 conf: inactive; EBI2 ag: inactive; bGal counter: inactive

How did CN1CCN(C(=O)/C=C/c2cccc(Cl)c2)CC1 do in these assays?
CCR6 antagonist: inactive; APJ antagonist: inactive; EBI2 antag: 45.9; APJ ag: inactive; CXCR6 block: inactive; EBI2 conf: inactive; EBI2 ag: inactive; bGal counter: inactive

What do the screens show for `O=C(c1cc(=O)c2ccccc2o1)N1CCN(c2ccccc2F)CC1`?
CCR6 antagonist: inactive; APJ antagonist: inactive; EBI2 antag: 64; APJ ag: inactive; CXCR6 block: inactive; EBI2 conf: inactive; EBI2 ag: inactive; bGal counter: inactive

Results for N#CCC(=O)N/N=C/c1ccc(OCC(=O)Nc2ccc(F)cc2)cc1 ?
CCR6 antagonist: inactive; APJ antagonist: inactive; EBI2 antag: inactive; APJ ag: inactive; CXCR6 block: inactive

What do the screens show for `Cc1ccc(OCC(=O)N2CCN(c3nnc(-c4ccc(C)cc4)c4ccccc34)CC2)cc1`?
CCR6 antagonist: inactive; APJ antagonist: inactive; EBI2 antag: 87.1; APJ ag: inactive; CXCR6 block: inactive; EBI2 conf: 83.7; EBI2 ag: inactive; bGal counter: inactive

How did CCOc1ccc(NCc2nnc(SCC(=O)Nc3nc(-c4ccccc4)cs3)n2-c2ccccc2)cc1 do in these assays?
CCR6 antagonist: inactive; APJ antagonist: inactive; EBI2 antag: 46; APJ ag: inactive; CXCR6 block: inactive; EBI2 conf: inactive; EBI2 ag: inactive; bGal counter: inactive

Results for CSc1ccc(/C=C/C(=O)N2CCCN(C)CC2)cc1 ?
CCR6 antagonist: inactive; APJ antagonist: inactive; EBI2 antag: 87.0; APJ ag: inactive; CXCR6 block: inactive; EBI2 conf: 57.3; EBI2 ag: inactive; bGal counter: inactive

How did COC(=O)C1CC2=C(CCCC2=O)N(c2ccccc2)C1=O (centres undefined) do in these assays?
CCR6 antagonist: inactive; EBI2 antag: inactive; CXCR6 block: inactive

How did Cc1ccnn1CCC(=O)N1CCCC(N2CCN(c3cccc(Cl)c3)CC2)C1 (centres undefined) do in these assays?
CCR6 antagonist: inactive; APJ antagonist: inactive; EBI2 antag: inactive; APJ ag: inactive; CXCR6 block: inactive

How did COc1ccc([C@H]2CC(=O)C=C(c3ccc4ncccc4c3)C2)cc1 do in these assays?
CCR6 antagonist: inactive; APJ antagonist: inactive; EBI2 antag: 82.1; APJ ag: inactive; CXCR6 block: inactive; EBI2 conf: 58.5; EBI2 ag: inactive; bGal counter: inactive

What do the screens show for `CC(C)c1ccc(C2CC(c3ccc(Br)cc3)=NN2C(N)=S)cc1` (centres undefined)?
CCR6 antagonist: inactive; APJ antagonist: inactive; EBI2 antag: 72.1; APJ ag: inactive; CXCR6 block: inactive; EBI2 conf: 59.5; EBI2 ag: inactive; bGal counter: inactive

Results for S=C(Nc1ccccc1)Nc1nc2ccccc2n1CCOc1ccc(Br)cc1 ?
CCR6 antagonist: inactive; APJ antagonist: inactive; EBI2 antag: inactive; APJ ag: inactive; CXCR6 block: inactive

Results for O=C(OCc1ccccc1)N1CCN(C(c2ccnc3ccccc23)c2nnnn2-c2ccc3c(c2)OCCO3)CC1 (centres undefined) ?
EBI2 antag: 60.2; CXCR6 block: inactive; EBI2 conf: inactive; EBI2 ag: inactive; bGal counter: inactive

How did COc1ccc(N2CCN(C(=O)c3cc(-c4ccc(F)cc4)[nH]c3C)CC2)cc1 do in these assays?
CCR6 antagonist: inactive; APJ antagonist: inactive; EBI2 antag: 92.6; APJ ag: inactive; CXCR6 block: inactive; EBI2 conf: 62.5; EBI2 ag: inactive; bGal counter: inactive

How did C=CCN(c1ccccc1)S(=O)(=O)c1cccc2cccnc12 do in these assays?
CCR6 antagonist: inactive; APJ antagonist: inactive; EBI2 antag: inactive; APJ ag: inactive; CXCR6 block: inactive

What do the screens show for `Cc1cccc(N2CCN(C(=O)CNC(=O)Cc3ccccc3)CC2)c1C`?
CCR6 antagonist: inactive; APJ antagonist: inactive; EBI2 antag: inactive; APJ ag: inactive; CXCR6 block: inactive

Results for CC(=O)Nc1ccc(S(=O)(=O)NC2(C(F)(F)F)NC(=O)N(Cc3ccccc3)C2=O)cc1 (centres undefined) ?
CCR6 antagonist: inactive; APJ antagonist: inactive; EBI2 antag: inactive; APJ ag: inactive; CXCR6 block: inactive

Results for O=C(NC1CCCCC1)C(c1ccnc2ccccc12)n1c(=O)c(-c2ccco2)nc2ccccc21 (centres undefined) ?
EBI2 antag: inactive

How did O=C(/C=C/c1ccc(F)cc1)c1ccc(N2CCOCC2)cc1 do in these assays?
CCR6 antagonist: inactive; APJ antagonist: inactive; EBI2 antag: 65.8; APJ ag: inactive; CXCR6 block: inactive; EBI2 conf: 50.9; EBI2 ag: inactive; bGal counter: inactive

Screening data (PubChem)
